The results in this text go back to ChEMBL document CHEMBL1148427, “Diastereoselective synthesis and configuration-dependent activity of (3-substituted-cycloalkyl)glycine pyrrolidides and thiazolidides as dipeptidyl peptidase IV inhibitors” (Bioorg Med Chem Lett, 2004).

The nature of assay [1]: Inhibitory activity against human aminopeptidase P.
Another assay addresses Dipeptidyl peptidase 4 (Homo sapiens, UniProt P27487). The assay can be described thus: Inhibitory activity against human recombinant Dipeptidylpeptidase IV. Summed up: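 Human recombinant enzyme run in a fluorometric assay with Gly-Pro-AMC as substrate. Cleavage releases fluorescent 7-amino-4-methylcoumarin, which is read to give IC50 values.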
A further assay has as its target Dipeptidyl peptidase 2 (Homo sapiens, UniProt Q9UHL4). Put plainly: Inhibitory activity against human quiescent cell proline dipeptidase.
The next assay deals with T1, Prolyl endopeptidase (Homo sapiens, UniProt P48147).
T1 sequence (P48147 whole entry): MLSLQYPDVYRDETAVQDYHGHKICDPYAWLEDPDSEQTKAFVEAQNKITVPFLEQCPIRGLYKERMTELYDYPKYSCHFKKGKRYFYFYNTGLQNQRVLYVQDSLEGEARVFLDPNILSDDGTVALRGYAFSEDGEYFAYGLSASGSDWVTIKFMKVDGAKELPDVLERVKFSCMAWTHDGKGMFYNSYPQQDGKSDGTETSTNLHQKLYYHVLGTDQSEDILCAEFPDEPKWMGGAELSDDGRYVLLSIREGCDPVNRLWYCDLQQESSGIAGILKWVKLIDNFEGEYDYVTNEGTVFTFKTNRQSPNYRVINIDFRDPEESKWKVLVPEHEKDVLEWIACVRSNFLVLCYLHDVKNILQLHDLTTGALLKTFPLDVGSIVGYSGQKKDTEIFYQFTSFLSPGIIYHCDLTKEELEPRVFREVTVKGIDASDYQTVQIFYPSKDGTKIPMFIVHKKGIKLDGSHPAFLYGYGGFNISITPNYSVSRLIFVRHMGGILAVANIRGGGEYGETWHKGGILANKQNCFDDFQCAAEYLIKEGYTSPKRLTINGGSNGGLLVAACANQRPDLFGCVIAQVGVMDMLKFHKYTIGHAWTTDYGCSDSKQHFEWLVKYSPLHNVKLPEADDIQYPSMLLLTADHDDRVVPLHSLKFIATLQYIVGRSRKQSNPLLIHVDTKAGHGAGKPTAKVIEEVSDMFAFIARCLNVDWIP
The assay can be described thus: Inhibitory activity against human prolylendopeptidase.

Usually IC50 stands for the concentration that gives 50% inhibition.

Dipeptidyl peptidase 4, sequence (P27487 whole entry): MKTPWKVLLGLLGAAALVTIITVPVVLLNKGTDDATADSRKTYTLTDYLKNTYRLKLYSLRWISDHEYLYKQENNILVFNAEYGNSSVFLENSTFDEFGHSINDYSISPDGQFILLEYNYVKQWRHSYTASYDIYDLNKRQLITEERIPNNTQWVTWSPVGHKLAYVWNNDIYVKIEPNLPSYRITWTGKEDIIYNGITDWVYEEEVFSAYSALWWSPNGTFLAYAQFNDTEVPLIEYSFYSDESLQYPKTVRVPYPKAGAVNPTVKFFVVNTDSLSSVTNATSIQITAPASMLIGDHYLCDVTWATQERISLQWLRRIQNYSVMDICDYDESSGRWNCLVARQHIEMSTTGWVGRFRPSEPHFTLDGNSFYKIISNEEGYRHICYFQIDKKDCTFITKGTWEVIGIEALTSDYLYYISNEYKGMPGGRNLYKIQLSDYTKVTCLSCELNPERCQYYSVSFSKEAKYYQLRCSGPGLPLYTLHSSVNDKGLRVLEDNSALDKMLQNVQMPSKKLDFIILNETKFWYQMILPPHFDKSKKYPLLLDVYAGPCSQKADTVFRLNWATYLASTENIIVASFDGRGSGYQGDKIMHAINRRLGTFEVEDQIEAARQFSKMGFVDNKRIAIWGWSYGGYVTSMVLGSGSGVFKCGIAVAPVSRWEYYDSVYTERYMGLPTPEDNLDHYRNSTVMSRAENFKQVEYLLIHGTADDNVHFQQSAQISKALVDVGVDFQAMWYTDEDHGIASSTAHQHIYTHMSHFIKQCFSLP

With `COC(=O)[C@H](NC(=O)OC(C)(C)C)[C@H]1CC[C@@H](O)C1`, the IC50 in assay [1] is greater than 100000 nM.
Consider `N[C@H](C(=O)N1CCCC1)[C@H]1CC[C@H](OC(=O)Nc2ccc(I)cc2)C1`, for which the IC50 was greater than 100000 nM in assay [1], 180 nM at Dipeptidyl peptidase 4 and 260 nM against Dipeptidyl peptidase 2.
Consider `COC1=N[C@H](C(C)C)C(OC)=N[C@H]1[C@H]1CCCC(O)C1` (stereo partly drawn), for which, in assay [1], the IC50 is greater than 100000 nM.
For the molecule `CN(C)S(=O)(=O)c1ccc(S(=O)(=O)N[C@H]2CC[C@H]([C@H](N)C(=O)N3CCCC3)C2)cc1`, the IC50 was greater than 100000 nM in assay [1], 110 nM at Dipeptidyl peptidase 4 and 53 nM against Dipeptidyl peptidase 2.
As to `N[C@H](C(=O)N1CCCC1)[C@H]1CC[C@H](NS(=O)(=O)c2ccc(S(=O)(=O)C(F)(F)F)cc2)C1`, the IC50 was greater than 100000 nM in assay [1], 220 nM at Dipeptidyl peptidase 4 and 110 nM against Dipeptidyl peptidase 2.
With `COc1ccc(NC(=O)O[C@@H]2CCC[C@H]([C@H](N)C(=O)N3CCCC3)C2)cc1`, the IC50 in assay [1] was greater than 100000 nM; at Dipeptidyl peptidase 4, 180 nM; on Dipeptidyl peptidase 2, 2500 nM; at Prolyl endopeptidase, greater than 100000 nM.
For the molecule `COc1ccc(NC(=O)O[C@H]2CCC[C@H]([C@H](N)C(=O)N3CCSC3)C2)cc1`, the IC50 in assay [1] is greater than 100000 nM; on Dipeptidyl peptidase 4, 420 nM; against Dipeptidyl peptidase 2, 440 nM.
In the case of `N[C@H](C(=O)N1CCCC1)[C@H]1CCC[C@H](O)C1`, the IC50 in assay [1] was greater than 100000 nM; on Dipeptidyl peptidase 4 it was 290 nM; at Dipeptidyl peptidase 2, 40000 nM; at Prolyl endopeptidase, greater than 100000 nM.
`COC1=N[C@H]([C@@H]2CC[C@H](O)C2)C(OC)=N[C@H]1C(C)C`: in assay [1], the IC50 is greater than 100000 nM.
Regarding `N[C@H](C(=O)N1CCCC1)[C@@H]1CC[C@@H](OC(=O)Nc2ccc(I)cc2)C1`, the values for the concentration for half-maximal inhibition (IC50) (in assay [1]; on Dipeptidyl peptidase 4; against Dipeptidyl peptidase 2) were greater than 100000 nM, 110 nM and 820 nM, respectively.
In the same order, the values of `N[C@@H](C(=O)N1CCSC1)[C@H]1CC[C@@H](OC(=O)Nc2cccc3ccccc23)C1` are greater than 100000 nM, 1700 nM and 110 nM.
Turning to `N[C@H](C(=O)N1CCSC1)[C@H]1CC[C@H](NC(=O)c2cccc3ccccc23)C1`, the IC50 in assay [1] is greater than 100000 nM; at Dipeptidyl peptidase 4 it was 47 nM; at Dipeptidyl peptidase 2, 240 nM; against Prolyl endopeptidase it was 1400 nM.
For `N[C@H](C(=O)N1CCCC1)[C@@H]1CC[C@@H](NS(=O)(=O)c2ccc(C(=O)O)cc2)C1`, the figures for the IC50 (in assay [1]; on Dipeptidyl peptidase 4; against Dipeptidyl peptidase 2) were greater than 100000 nM, 110 nM and 5000 nM, respectively.
In the same order, the values of `N[C@H](C(=O)N1CCCC1)[C@@H]1CC[C@H](NC(=O)Nc2cccc3ccccc23)C1` are greater than 100000 nM, 440 nM and 1300 nM.
In turn, `COC1=N[C@H](C(C)C)C(OC)=N[C@H]1[C@H]1CCC(=O)C1` showed an IC50 in assay [1] greater than 100000 nM.
For `COc1ccc(NC(=O)O[C@@H]2CC[C@H]([C@H](N)C(=O)N3CCSC3)C2)cc1`, the figures for the IC50 (in assay [1]; on Dipeptidyl peptidase 4; on Dipeptidyl peptidase 2) were greater than 100000 nM, 240 nM and 43 nM, respectively.
On the same counts, the results for `N[C@H](C(=O)N1CCCC1)[C@@H]1CC[C@@H](NS(=O)(=O)c2ccc(S(N)(=O)=O)cc2)C1` are greater than 100000 nM, 46 nM and 2300 nM.
On to `N[C@H](C(=O)N1CCCC1)[C@@H]1CC[C@H](OC(=O)Nc2ccc(I)cc2)C1`, for which the 50% inhibitory concentration (IC50) was greater than 100000 nM in assay [1], 670 nM at Dipeptidyl peptidase 4 and 250 nM at Dipeptidyl peptidase 2.
On to `COC(=O)[C@@H](NC(=O)OC(C)(C)C)[C@H]1CC[C@@H](O)C1`, for which the IC50 in assay [1] is greater than 100000 nM.
Same read-out and setting: as for `O=C(N[C@H](C(=O)N1CCCC1)[C@@H]1CC[C@@H](OC(=O)c2ccc([N+](=O)[O-])cc2)C1)OCc1ccccc1`, the figure is greater than 100000 nM.
Take `N[C@H](C(=O)N1CCCC1)[C@H]1CC[C@@H](NC(=O)c2cccc3ccccc23)C1`: the IC50 is greater than 100000 nM in assay [1], 230 nM on Dipeptidyl peptidase 4 and 990 nM against Dipeptidyl peptidase 2.
Take `N[C@H](C(=O)N1CCCC1)[C@H]1CCC[C@H](OC(=O)Nc2ccc(I)cc2)C1`: the IC50 is greater than 100000 nM in assay [1], 330 nM at Dipeptidyl peptidase 4, 110 nM against Dipeptidyl peptidase 2 and greater than 100000 nM at Prolyl endopeptidase.
As to `N[C@H](C(=O)N1CCSC1)[C@H]1CC[C@@H](OC(=O)Nc2cccc(F)c2)C1`, the IC50 in assay [1] is greater than 100000 nM; at Dipeptidyl peptidase 4, 210 nM; at Dipeptidyl peptidase 2, 75 nM; against Prolyl endopeptidase it was greater than 100000 nM.
`O=C(N[C@H](C(=O)N1CCCC1)[C@@H]1CC[C@@H](O)C1)OCc1ccccc1` came in with an IC50 in assay [1] greater than 100000 nM.
On to `COc1ccc(NC(=O)O[C@H]2CC[C@H]([C@H](N)C(=O)N3CCCC3)C2)cc1`, for which the figures for the IC50 (in assay [1]; on Dipeptidyl peptidase 4; against Dipeptidyl peptidase 2) were greater than 100000 nM, 270 nM and 1400 nM, respectively.
For the molecule `CS(=O)(=O)c1ccc(S(=O)(=O)N[C@H]2CC[C@H]([C@H](N)C(=O)N3CCCC3)C2)cc1`, the IC50 in assay [1] was greater than 100000 nM; on Dipeptidyl peptidase 4, 130 nM; at Dipeptidyl peptidase 2, 19000 nM; at Prolyl endopeptidase it was greater than 100000 nM.
`CS(=O)(=O)NCCS(=O)(=O)N[C@H]1CC[C@H]([C@H](N)C(=O)N2CCCC2)C1`: the IC50 in assay [1] was greater than 100000 nM; at Dipeptidyl peptidase 4, 95 nM; at Dipeptidyl peptidase 2 it was 2000 nM; on Prolyl endopeptidase, greater than 100000 nM.
For the molecule `N[C@H](C(=O)N1CCCC1)[C@H]1CC[C@@H](NC(=O)Nc2cccc3ccccc23)C1`, the IC50 in assay [1] was greater than 100000 nM; on Dipeptidyl peptidase 4, 110 nM; against Dipeptidyl peptidase 2, 270 nM.
As for `COc1ccc(NC(=O)O[C@H]2CCC[C@H]([C@H](N)C(=O)N3CCCC3)C2)cc1`, the IC50 in assay [1] was greater than 100000 nM; at Dipeptidyl peptidase 4, 480 nM; against Dipeptidyl peptidase 2, 780 nM; at Prolyl endopeptidase, greater than 100000 nM.
Turning to `N[C@H](C(=O)N1CCCC1)[C@H]1CC[C@H](O)C1`, the IC50 in assay [1] was greater than 100000 nM; on Dipeptidyl peptidase 4, 840 nM; against Dipeptidyl peptidase 2 it was 46000 nM; on Prolyl endopeptidase, greater than 100000 nM.
`N[C@@H](C(=O)N1CCSC1)[C@H]1CC[C@@H](OC(=O)Nc2cccc(F)c2)C1`: the IC50 in assay [1] was greater than 100000 nM; on Dipeptidyl peptidase 4, 1200 nM; against Dipeptidyl peptidase 2 it was 540 nM; at Prolyl endopeptidase it was greater than 100000 nM.
For `N[C@H](C(=O)N1CCCC1)[C@H]1CC[C@@H](OC(=O)Nc2ccccc2-c2ccccc2)C1`, the IC50 is greater than 100000 nM in assay [1], 3900 nM on Dipeptidyl peptidase 4 and 870 nM at Dipeptidyl peptidase 2.
With `O=C(N[C@H](C(=O)N1CCCC1)[C@@H]1CC[C@H](O)C1)OCc1ccccc1`, the IC50 in assay [1] is greater than 100000 nM.
On to `N[C@H](C(=O)N1CCCC1)[C@H]1CC[C@@H](OC(=O)Nc2ccc(I)cc2)C1`, for which the IC50 in assay [1] was greater than 100000 nM; at Dipeptidyl peptidase 4 it was 660 nM; against Dipeptidyl peptidase 2 it was 160 nM.
In the same order, the values of `COc1ccc(NC(=O)O[C@@H]2CCC[C@H]([C@H](N)C(=O)N3CCSC3)C2)cc1` are greater than 100000 nM, 83 nM and 220 nM.
For `N[C@H](C(=O)N1CCCC1)[C@H]1CC[C@H](NS(=O)(=O)c2ccc(S(N)(=O)=O)cc2)C1`, the IC50 in assay [1] was greater than 100000 nM; at Dipeptidyl peptidase 4, 83 nM; against Dipeptidyl peptidase 2 it was 22 nM.
With `COc1ccc(NC(=O)O[C@@H]2CC[C@H]([C@H](N)C(=O)N3CCCC3)C2)cc1`, the IC50 in assay [1] was greater than 100000 nM; at Dipeptidyl peptidase 4 it was 1100 nM; against Dipeptidyl peptidase 2 it was 630 nM.
Take `COC1=N[C@@H](C(C)C)C(OC)=NC1`: in assay [1], the IC50 is greater than 100000 nM.
For the molecule `N[C@H](C(=O)N1CCSC1)[C@H]1CC[C@@H](OC(=O)Nc2ccc(Cl)c(Cl)c2)C1`, the IC50 in assay [1] was greater than 100000 nM; on Dipeptidyl peptidase 4, 280 nM; on Dipeptidyl peptidase 2, 14 nM.
On the same counts, the results for `N[C@H](C(=O)N1CCCC1)[C@@H]1CC[C@H](NS(=O)(=O)c2ccc(S(N)(=O)=O)cc2)C1` are greater than 100000 nM, 250 nM and 3100 nM.
The molecule `COC1=N[C@H](C(C)C)C(OC)=N[C@H]1[C@H]1CC[C@H](O)C1` yielded an IC50 in assay [1] greater than 100000 nM.
As to `N[C@H](C(=O)N1CCCC1)[C@H]1CC[C@H](NS(=O)(=O)c2ccc(C(=O)O)cc2)C1`, the results for the IC50 (in assay [1]; on Dipeptidyl peptidase 4; on Dipeptidyl peptidase 2) were greater than 100000 nM, 72 nM and 12000 nM, respectively.
`COC1=N[C@H](C(C)C)C(OC)=NC1` displayed an IC50 in assay [1] greater than 100000 nM.
As to `N[C@H](C(=O)N1CCCC1)[C@@H]1CC[C@@H](NC(=O)Nc2cccc3ccccc23)C1`, the figures for the IC50 (in assay [1]; at Dipeptidyl peptidase 4; against Dipeptidyl peptidase 2) were greater than 100000 nM, 94 nM and 430 nM, respectively.
With `COC1=N[C@H](C(C)C)C(OC)=N[C@H]1[C@H]1CC[C@@H](O)C1`, the IC50 in assay [1] was greater than 100000 nM.
Same read-out and setting: next, `COC(=O)[C@H](NC(=O)OCc1ccccc1)[C@@H]1CC[C@H](O)C1`: greater than 100000 nM; `COC(=O)[C@@H](NC(=O)OCc1ccccc1)[C@@H]1CC[C@H](O)C1`: greater than 100000 nM.
